Values belong to the compound of their own block, whether it stands above or below them. Active and inactive are the calls of the source. No cut-off for these calls is given here.
What was measured:
[1] = Inhibition of HCV NS5B Cdelta21 in presence of heterogenic template RNA; set-up: species or system Hepacivirus hominis
In short: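 Purified NS5B enzyme (C-terminal 21-residue deletion) assayed with heterogenic template RNA. IC50 is the mean of at least two experiments.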

Hepatitis C virus = experiment: Antiviral activity against Hepatitis C virus infected in human HUH7 cells by replicon assay; assay type: functional, organism-based, Hepacivirus hominis; conditions: Huh-7
In short: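 Subgenomic HCV RNA replicon in HUH-7 cells, adapted from the Bartenschlager procedure, run in 10% fetal calf serum unless otherwise stated. EC50 is the mean of at least two experiments.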

[2] = AUC in rat; assay type: ADME, organism-based; conditions: plasma
In short: (§1)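 Given as HCl or trifluoroacetate salts, intravenously (vehicle 20% DMSO/60% PEG400/20% H2O) and orally (vehicle PEG400); n = 3. AUC reported with the dose in mpk; oral bioavailability and plasma clearance are derived from these dosings.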

[3] = Oral bioavailability in rat; assay type: ADME, organism-based; conditions: in vivo; in short: as §1
[4] = Protein binding in human plasma; assay type: ADME, cell-free; conditions: read-out: PPB (converted)
[5] = Plasma clearance in dog; assay type: ADME, organism-based, Canis lupus familiaris; in short: as §1
[6] = Intrinsic clearance in dog liver microsomes in presence of NADPH; assay type: ADME, Canis lupus familiaris, Microsome
In short: (§2)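 Incubated with liver microsomes (rat, dog, rhesus or human) in the presence of NADPH. Intrinsic clearance is expressed in ml/min/kg.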

[7] = Metabolic stability in po dosed rat assessed as urinary excretion; assay type: ADME, organism-based; conditions: urine, read-out: Stability
[8] = Oral bioavailability in rhesus monkey; assay type: ADME, organism-based, Macaca mulatta; conditions: in vivo; in short: as §1
[9] = Intrinsic clearance in human liver microsomes in presence of NADPH; assay type: ADME, Microsome; in short: as §2
[10] = Metabolic stability in po dosed rat assessed as biliary excretion; assay type: ADME, organism-based; conditions: bile, read-out: Stability
[11] = Ratio of drug level from liver to plasma in po dosed rat after 6 hrs; assay type: ADME, organism-based
In short: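 Rats dosed orally; compound concentrations in liver and plasma measured 6 h after administration and expressed as a liver/plasma ratio.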

[12] = Plasma clearance in rat; assay type: ADME, organism-based; in short: as §1
[13] = Fraction unbound in human plasma; assay type: ADME, cell-free
[14] = AUC in dog; assay type: ADME, organism-based, Canis lupus familiaris; conditions: plasma; in short: as §1
[15] = Fraction unbound in dog plasma; assay type: ADME, cell-free, Canis lupus familiaris
Cytochrome P450 3A4 = Cytochrome P450 3A4 (Homo sapiens, UniProt P08684); experiment: Inhibition of CYP3A4 in human liver microsomes; assay type: ADME, Microsome
Chain of Cytochrome P450 3A4 (P08684 whole entry): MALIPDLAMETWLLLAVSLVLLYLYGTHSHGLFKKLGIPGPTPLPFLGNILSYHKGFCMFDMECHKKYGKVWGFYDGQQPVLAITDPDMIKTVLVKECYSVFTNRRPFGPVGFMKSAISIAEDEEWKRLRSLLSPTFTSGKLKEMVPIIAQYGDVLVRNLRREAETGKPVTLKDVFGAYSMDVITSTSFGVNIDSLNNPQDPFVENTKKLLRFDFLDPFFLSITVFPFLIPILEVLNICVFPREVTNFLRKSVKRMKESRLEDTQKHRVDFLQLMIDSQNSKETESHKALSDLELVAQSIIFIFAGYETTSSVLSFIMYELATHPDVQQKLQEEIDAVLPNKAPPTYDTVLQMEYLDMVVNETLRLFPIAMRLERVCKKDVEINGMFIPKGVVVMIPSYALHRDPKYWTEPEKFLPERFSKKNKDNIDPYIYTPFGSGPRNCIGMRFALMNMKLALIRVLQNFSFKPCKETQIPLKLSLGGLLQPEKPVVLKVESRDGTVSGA

[16] = Plasma clearance in rhesus monkey; assay type: ADME, organism-based, Macaca mulatta; in short: as §1
[17] = Oral bioavailability in dog; assay type: ADME, organism-based, Canis lupus familiaris; conditions: in vivo; in short: as §1
[18] = Intrinsic clearance in rhesus monkey liver microsomes in presence of NADPH; assay type: ADME, Macaca mulatta, Microsome; in short: as §2
Homo sapiens = species on record: Homo sapiens; experiment: Inhibition of human DNA polymerase
[19] = Metabolic stability in po dosed dog assessed as urinary excretion; assay type: ADME, organism-based, Canis lupus familiaris; conditions: urine, read-out: Stability
[20] = AUC in rhesus monkey; assay type: ADME, organism-based, Macaca mulatta; conditions: plasma; in short: as §1
[21] = biological target: T1, Nuclear receptor subfamily 1 group I member 2 (Homo sapiens, UniProt O75469); experiment: Activity at human PXR at 10 uM by reporter gene assay
T1 sequence (O75469 whole entry): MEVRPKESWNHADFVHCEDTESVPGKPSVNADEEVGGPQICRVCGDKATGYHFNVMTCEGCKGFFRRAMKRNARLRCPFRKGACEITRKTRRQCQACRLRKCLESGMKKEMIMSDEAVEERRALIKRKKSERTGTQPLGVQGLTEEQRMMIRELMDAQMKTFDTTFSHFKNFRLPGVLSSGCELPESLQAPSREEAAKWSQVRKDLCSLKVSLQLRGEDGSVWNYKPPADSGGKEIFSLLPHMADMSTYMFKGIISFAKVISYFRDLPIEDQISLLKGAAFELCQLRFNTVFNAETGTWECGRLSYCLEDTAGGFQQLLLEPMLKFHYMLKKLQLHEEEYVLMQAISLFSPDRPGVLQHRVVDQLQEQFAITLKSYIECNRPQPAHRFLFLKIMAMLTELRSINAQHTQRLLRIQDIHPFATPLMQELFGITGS

Hepatocyte = experiment: Metabolic stability in human hepatocytes after 4 hrs by HPLC; assay type: ADME, cell-based
In short: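 [3H]-labelled compound incubated 4 h with human hepatocytes. Analysis by HPLC with radiochromatographic detection.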

[22] = Fraction unbound in rat plasma; assay type: ADME, cell-free
[23] = Intrinsic clearance in rat liver microsomes in presence of NADPH; assay type: ADME, Microsome; in short: as §2
Canis familiaris = experiment: Cardiotoxicity in anesthetized dogs assessed as prolongation of QT interval up to 10 mg/kg; assay type: toxicity, organism-based, Canis lupus familiaris; set-up: dose 10 mg/kg; conditions: dog, in vivo

IC50 [1]: 35 nM
EC50 (Hepatitis C virus): 100 nM
SMILES: COc1ccc2c(c1)CN(CCN(C)C)CCn1c-2c(C2CCCCC2)c2ccc(C(=O)O)cc21

IC50 [1]: 170 nM
EC50 (Hepatitis C virus): 890 nM
SMILES: CN1CCn2c(c(C3CCCCC3)c3ccc(C(=O)O)cc32)-c2ccccc2C1

AUC [2]: 0.2 µM·h
IC50 [1]: 48 nM
bioavailability [3]: 10%
EC50 (Hepatitis C virus): 180 nM
SMILES: CCN(CC)C1CCN(C(=O)Cn2c(-c3ccc(Cl)cc3)c(C3CCCCC3)c3ccc(C(=O)O)cc32)CC1

IC50 [1]: 28 nM
SMILES: CN(C)CCN1CCn2c(c(C3CCCCC3)c3ccc(C(=O)O)cc32)-c2ccccc21

fraction unbound [4]: 0.029
IC50 [1]: 430 nM
SMILES: CN(C)C(=O)Cn1c(-c2ccccc2)c(C2CCCCC2)c2ccc(C(=O)O)cc21

IC50 [1]: 860 nM
EC50 (Hepatitis C virus): 1440 nM
SMILES: CN(C)CCN1Cc2ccccc2-c2c(C3CCCCC3)c3ccc(C(=O)O)cc3n2CCC1=O

IC50 [1]: 35 nM
EC50 (Hepatitis C virus): 140 nM
SMILES: CN(C)CC1Cn2c(c(C3CCCCC3)c3ccc(C(=O)O)cc32)-c2ccccc2CN1C (racemic)

IC50 [1]: 130 nM
EC50 (Hepatitis C virus): 220 nM
SMILES: CN(C)CC(=O)N1CCn2c(c(C3CCCCC3)c3ccc(C(=O)O)cc32)-c2ccccc2C1

IC50 [1]: 1920 nM
EC50 (Hepatitis C virus): 13500 nM
SMILES: CN(C)CC1CN(C)c2ccccc2-c2c(C3CCCCC3)c3ccc(C(=O)O)cc3n21 (racemic)

IC50 [1]: 43 nM
EC50 (Hepatitis C virus): 160 nM
SMILES: CN(C)CC1Cn2c(c(C3CCCCC3)c3ccc(C(=O)O)cc32)-c2ccccc2N1C (racemic)

IC50 [1]: 130 nM
EC50 (Hepatitis C virus): 410 nM
SMILES: CN(C)CCN1C(=O)Cn2c(c(C3CCCCC3)c3ccc(C(=O)O)cc32)-c2ccccc21

fraction unbound [4]: 0.003
IC50 [1]: 80 nM
EC50 (Hepatitis C virus): 18900 nM
SMILES: CN1Cc2ccccc2-c2c(C3CCCCC3)c3ccc(C(=O)O)cc3n2CC1=O

clearance [5]: 2.5 mL/min/kg
CLint scaled [6]: 26 mL/min/kg
dose excreted [7]: 1%
bioavailability [8]: 57%
CLint scaled [9]: 5 mL/min/kg
dose excreted [10]: 4%
Kp at 6 h [11]: 16
clearance [12]: 61 mL/min/kg
fraction unbound [13]: 0.03
AUC [14]: 23 µM·h
AUC [2]: 4.2 µM·h
fraction unbound [15]: 0.03
Activity (Cytochrome P450 3A4): Not Active
clearance [16]: 22 mL/min/kg
bioavailability [17]: 74%
CLint scaled [18]: 51 mL/min/kg
Activity (Homo sapiens): inactive
IC50 [1]: 27 nM
bioavailability [3]: 31%
dose excreted [19]: < 1%
AUC [20]: 2 µM·h
Activity [21]: Not Active
Stability (Hepatocyte): Stable
fraction unbound [22]: 0.07
CLint scaled [23]: 100 mL/min/kg
SMILES: CN(C)CCN1CCn2c(c(C3CCCCC3)c3ccc(C(=O)O)cc32)-c2ccccc2C1
Activity (Canis familiaris): Non-toxic

IC50 [1]: 77 nM
EC50 (Hepatitis C virus): 540 nM
SMILES: COc1ccc2c(c1)N(CCN(C)C)CCCn1c-2c(C2CCCCC2)c2ccc(C(=O)O)cc21

clearance [5]: 2.9 mL/min/kg
CLint scaled [6]: 6 mL/min/kg
CLint scaled [9]: 7 mL/min/kg
clearance [12]: 32 mL/min/kg
AUC [14]: 18.7 µM·h
AUC [2]: 2.9 µM·h
bioavailability [17]: 67%
CLint scaled [18]: 16 mL/min/kg
IC50 [1]: 55 nM
bioavailability [3]: 83%
EC50 (Hepatitis C virus): 290 nM
CLint scaled [23]: 43 mL/min/kg
SMILES: COc1ccc2c(c1)CN(C)CCn1c-2c(C2CCCCC2)c2ccc(C(=O)O)cc21

IC50 [1]: 110 nM
EC50 (Hepatitis C virus): 260 nM
SMILES: CN(C)CCN1Cc2ccccc2-c2c(C3CCCCC3)c3ccc(C(=O)O)cc3n2CC1=O

clearance [5]: 3 mL/min/kg
CLint scaled [6]: 8 mL/min/kg
CLint scaled [9]: 13 mL/min/kg
Kp at 6 h [11]: 8
clearance [12]: 12 mL/min/kg
fraction unbound [13]: 0.02
AUC [14]: 17.6 µM·h
AUC [2]: 4 µM·h
fraction unbound [15]: 0.02
bioavailability [17]: 83%
CLint scaled [18]: 42 mL/min/kg
IC50 [1]: 60 nM
bioavailability [3]: 48%
EC50 (Hepatitis C virus): 170 nM
fraction unbound [22]: 0.02
CLint scaled [23]: 16 mL/min/kg
SMILES: CN(C)CC(=O)N1CCn2c(c(C3CCCCC3)c3ccc(C(=O)O)cc32)-c2ccc(F)cc2C1

— ChEMBL document CHEMBL1143361, “Tetracyclic indole inhibitors of hepatitis C virus NS5B-polymerase” (Bioorg Med Chem Lett, 2009)
